How the values were obtained:
[1] = target: T1, Mineralocorticoid receptor (Rattus norvegicus) (UniProt P22199); assay: Binding affinity expressed as the percent inhibition of 2x10E-9 M [3H]aldosterone binding to the renal mineralocorticoid receptor by the presence of competing steroid (8x10E-8 M).
T1 sequence (whole entry): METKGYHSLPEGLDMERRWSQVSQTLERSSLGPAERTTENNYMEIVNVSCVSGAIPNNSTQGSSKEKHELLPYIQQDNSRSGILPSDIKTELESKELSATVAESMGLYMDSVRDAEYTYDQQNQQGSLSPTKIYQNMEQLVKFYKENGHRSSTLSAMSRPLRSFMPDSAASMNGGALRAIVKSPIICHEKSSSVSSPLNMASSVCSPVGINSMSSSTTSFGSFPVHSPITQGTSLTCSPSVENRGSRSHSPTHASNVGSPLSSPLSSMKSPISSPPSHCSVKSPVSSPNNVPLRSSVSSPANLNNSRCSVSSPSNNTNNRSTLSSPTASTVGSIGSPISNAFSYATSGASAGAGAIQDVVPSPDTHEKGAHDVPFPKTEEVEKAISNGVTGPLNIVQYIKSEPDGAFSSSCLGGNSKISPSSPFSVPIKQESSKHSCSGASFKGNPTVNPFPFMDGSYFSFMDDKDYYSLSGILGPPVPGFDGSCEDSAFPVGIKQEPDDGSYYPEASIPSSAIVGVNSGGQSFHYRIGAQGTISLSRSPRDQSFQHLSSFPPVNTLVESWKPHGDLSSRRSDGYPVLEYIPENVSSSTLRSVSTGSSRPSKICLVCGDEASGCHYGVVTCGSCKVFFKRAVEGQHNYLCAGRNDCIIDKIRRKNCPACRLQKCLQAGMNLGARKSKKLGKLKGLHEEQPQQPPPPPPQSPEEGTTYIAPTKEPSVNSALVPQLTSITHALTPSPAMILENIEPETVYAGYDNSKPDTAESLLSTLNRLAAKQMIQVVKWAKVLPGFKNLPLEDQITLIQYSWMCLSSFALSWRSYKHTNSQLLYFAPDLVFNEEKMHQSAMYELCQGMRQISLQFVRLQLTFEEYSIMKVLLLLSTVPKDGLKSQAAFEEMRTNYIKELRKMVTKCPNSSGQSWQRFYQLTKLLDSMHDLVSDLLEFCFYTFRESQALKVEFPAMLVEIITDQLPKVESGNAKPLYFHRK
Summary of the method: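 Washed kidney slices from adrenalectomized rats incubated with 2 × 10^-9 M [3H]aldosterone plus 8 × 10^-8 M competing 18-hydroxy steroid and 2 × 10^-8 M dexamethasone, pH 7.2 Tris/phosphate saline buffer with Mg, Ca, dextrose. Homogenized; high-speed supernatant treated with charcoal-dextran to strip free ligand. Bound label counted as cpm/mg protein, nonspecific at 2 × 10^-7 M unlabeled aldosterone. Value is % inhibition; Student's t test vs 0%.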

[2] = target: T1, Mineralocorticoid receptor (Rattus norvegicus); assay: Mineralocorticoid activity in vivo expressed as a ratio (M/DOCA) of the urinary sodium/potassium excretion transformations after deoxy-corticosterone acetate treatment.; assay type: functional, organism-based; settings: Urine
Summary of the method: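 Saline-loaded (2.5 mL) adrenalectomized rats given 12 μg DOCA s.c. in oil plus test steroid 2.4 mg/animal s.c. in corn oil. Urine collected 4 h in metabolism cages, then voided by suprapubic pressure. Na and K measured by flame photometry as log(Na × 10/K). Ratio to DOCA-only controls (M/DOCA); >1.23 taken as antagonism, <0.85 as agonism.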

| Compound | Percent inhibition of [3H]aldosterone binding [1] | Ratio [2] |
| --- | --- | --- |
| C[C@H]1OC(=O)[C@]23CC[C@H]4[C@@H](CC[C@H]5CC(=O)CC[C@@]54C)[C@@H]2CC[C@H]13 | 0 | 0.87 |
| C[C@H]1OC(=O)C23CCC4C(CCC5=CC(=O)CCC54C)C2CCC13 (stereo partly specified) | 65 | 1.32 |
| CC(=O)OCC12CC[C@H]3[C@@H](CC[C@H]4CC(=O)CCC43C)[C@@H]1CCC2[C@@H](C)O (stereo partly specified) | 17 | 0.93 |
| C[C@@H](O)C1CC[C@H]2[C@@H]3CC[C@H]4CC(O)CCC4(C)[C@H]3CCC12CO (stereo partly specified) | 23.5 | 0.72 |
| CC(=O)OC[C@]12CC[C@H]3[C@@H](CC[C@H]4CC(=O)CC[C@@]43C)[C@@H]1CC[C@@H]2C(C)=O | 0 | 1.08 |
| CC12CCC(=O)C=C1CCC1C2CCC23COC(O)(CO)C2CCC13 (stereo unspecified) | 29.5 | 0.54 |
| CC1(O)OC[C@]23CC[C@H]4[C@@H](CC[C@H]5CC(=O)CC[C@@]54C)[C@@H]2CC[C@H]13 (stereo partly specified) | 0 | 1.01 |
| CC12CCC(=O)C[C@@H]1CC[C@H]1[C@@H]3CCC4C(O)(CO)OCC43CC[C@@H]12 (stereo partly specified) | 3 | 0.69 |
| CC1(O)OCC23CCC4C(CC=C5CC(O)CCC54C)C2CCC13 (stereo unspecified) | 10.1 | 0.5 |
| C[C@@H](O)C1CCC2C3CCC4=CC(=O)CCC4(C)C3CCC21CO (stereo partly specified) | 34.3 | 1.33 |
| CC1(O)OCC23CC[C@H]4[C@@H](CC[C@H]5CC(O)CCC54C)[C@@H]2CCC13 (stereo partly specified) | 30 | 0.92 |
| CC(=O)OCC12CC[C@H]3[C@@H](CC[C@H]4CC(=O)CCC43C)[C@@H]1CCC2C(C)=O (stereo partly specified) | 0 | 1.1 |
| CC(=O)OCC12CCC3C(CC=C4CC(O)CCC43C)C1CCC2C(C)=O (stereo unspecified) | 0 | 1.95 |
| CC1(O)OCC23CC[C@H]4[C@@H](CC[C@H]5CC(=O)CCC54C)[C@@H]2CCC13 (stereo partly specified) | 8.3 | 0.91 |
| CC12CCC(O)CC1=CCC1C2CCC23COC(O)(CO)C2CCC13 (stereo unspecified) | 3.5 | 0.71 |
| C[C@H]1OC(=O)C23CC[C@H]4[C@@H](CC[C@H]5CC(=O)CCC54C)[C@@H]2CCC13 (stereo partly specified) | 10.5 | 0.96 |
| CC(=O)OCC1(O)OCC23CC[C@H]4[C@@H](CC[C@H]5CC(O)CCC54C)[C@@H]2CCC13 (stereo partly specified) | 0 | 1.1 |
| CC(=O)OCC12CC[C@H]3[C@@H](CC[C@H]4CC(O)CCC43C)[C@@H]1CCC2C(C)=O (stereo partly specified) | 0 | 0.99 |
| CC(=O)OCC1(O)OCC23CC[C@H]4[C@@H](CC[C@H]5CC(=O)CCC54C)[C@@H]2CCC13 (stereo partly specified) | 20 | 0.8 |

| Compound | Percent inhibition of [3H]aldosterone binding [1] | Ratio [2] |
| --- | --- | --- |
| CC1(O)OCC23CCC4C(CCC5=CC(=O)CCC54C)C2CCC13 (stereo unspecified) | 34.5 | 0.76 |
| CC(=O)OCC1(O)OCC23CCC4C(CCC5=CC(=O)CCC54C)C2CCC13 (stereo unspecified) | 34 | 0.71 |
| CC(=O)OCC1(O)OCC23CCC4C(CC=C5CC(O)CCC54C)C2CCC13 (stereo unspecified) | 7 | 0.55 |
| CC(=O)OC[C@]12CC[C@H]3[C@@H](CC[C@H]4CC(=O)CC[C@@]43C)[C@@H]1CC[C@@H]2[C@@H](C)O | 10.5 | 1.16 |
| C[C@@H](O)C1CC[C@H]2[C@@H]3CC[C@H]4CC(=O)CCC4(C)[C@H]3CCC12CO (stereo partly specified) | 13 | 1.03 |
| CC1(O)OC[C@]23CC[C@H]4[C@@H](CCC5C[C@@H](O)CC[C@@]54C)[C@@H]2CC[C@H]13 (stereo partly specified) | – | 0.91 |
| C[C@H]1OC(=O)C23CC[C@H]4[C@@H](CC[C@H]5CC(O)CCC54C)[C@@H]2CCC13 (stereo partly specified) | – | 0.61 |
| CC(=O)OCC12CCC3C(CCC4=CC(=O)CCC43C)C1CCC2[C@@H](C)O (stereo partly specified) | 13 | 1.16 |
| C[C@@H](O)C1CCC2C3CC=C4CC(O)CCC4(C)C3CCC21CO (stereo partly specified) | 5 | 0.89 |
| CC(=O)OC[C@]12CC[C@H]3[C@@H](CC[C@H]4C[C@@H](O)CC[C@@]43C)[C@@H]1CC[C@@H]2C(C)=O | 14.2 | 1.13 |
| C[C@]12CC[C@H](O)C[C@@H]1CC[C@@H]1[C@@H]2CC[C@]23COC(O)(CO)[C@H]2CC[C@@H]13 (stereo partly specified) | 19.5 | 1.06 |
| C[C@H]1OC(=O)C23CCC4C(CC=C5CC(O)CCC54C)C2CCC13 (stereo partly specified) | 12.5 | 0.72 |
| C[C@@H](O)[C@H]1CC[C@H]2[C@@H]3CC[C@H]4CC(=O)CC[C@]4(C)[C@H]3CC[C@]12CO | 6.5 | 0.43 |
| CC(=O)OCC1(O)OC[C@]23CC[C@H]4[C@@H](CC[C@H]5CC(=O)CC[C@@]54C)[C@@H]2CC[C@H]13 (stereo partly specified) | 20 | 0.96 |
| CC12CCC(O)C[C@@H]1CC[C@H]1[C@@H]3CCC4C(O)(CO)OCC43CC[C@@H]12 (stereo partly specified) | 0 | 0.96 |
| CC(=O)OCC1(O)OC[C@]23CC[C@H]4[C@@H](CC[C@H]5C[C@@H](O)CC[C@@]54C)[C@@H]2CC[C@H]13 (stereo partly specified) | – | 0.83 |
| C[C@]12CCC(=O)C[C@@H]1CC[C@@H]1[C@@H]2CC[C@]23COC(O)(CO)[C@H]2CC[C@@H]13 (stereo partly specified) | 32 | 0.78 |
| CC(=O)OCC12CCC3C(CCC4=CC(=O)CCC43C)C1CCC2C(C)=O (stereo unspecified) | 25.5 | 1.19 |

Source: ChEMBL document CHEMBL1122892, “Mineralocorticoid properties of potential metabolites of 18-hydroxydeoxycorticosterone and 18-hydroxyprogesterone” (J Med Chem, 1985)
